Experimental data as given in ChEMBL document CHEMBL1122659, “Synthesis of some phosphonates with antiherpetic activity” (1984).
Converted amounts (≈) assume the structure as drawn. Each block holds one compound with its values, some of them ahead of it. The source made the active and inactive calls. The calls are words filed in the database; no cut-off is given here.

Legend:
[1] = species: Oryctolagus cuniculus; assay: In vitro ability to inhibit the herpes HSV-2 virus; Inactive; type: functional, organism-based; conditions: herpes simplex virus
[2] = species: Mus musculus; assay: Average survival rate of mice infected intravaginally with herpes simplex virus type 2 at daily dosage of 10%(treatment initiated 4-h postinfection and continued for 7 days); type: functional
Procedure, shortened: (§1)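 Mice infected intravaginally with HSV-2. Test agent suspended in gum tragacanth and applied intravaginally. Survival recorded.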

[3] = species: Mus musculus; assay: Average survival rate of mice infected intravaginally with herpes simplex virus type 2 at daily dosage of 5%(treatment initiated 4-h postinfection and continued for 7 days); type: functional; procedure, shortened: as §1
[4] = species: Mus musculus; assay: Average survival rate of mice infected intravaginally with herpes simplex virus type 2 with placebo (treatment initiated 4-h postinfection and continued for 7 days)
[5] = species: Mus musculus; assay: Percent survival rate of mice infected intravaginally with herpes simplex virus type 2 at daily dosage of 5%(treatment initiated 4-h postinfection and continued for 7 days); type: functional; procedure, shortened: as §1
[6] = species: Mus musculus; assay: Percent survival rate of mice infected intravaginally with herpes simplex virus type 2 at daily dosage of 10%(treatment initiated 4-h postinfection and continued for 7 days); type: functional; procedure, shortened: as §1
[7] = species: Mus musculus; assay: Percent survival rate of mice infected intravaginally with herpes simplex virus type 2 at daily dosage of 2.5%(treatment initiated 4-h postinfection and continued for 7 days); type: functional; procedure, shortened: as §1
[8] = In vitro ability to inhibit the herpes HSV-2 virus; type: functional, herpes simplex virus; conditions: Oryctolagus cuniculus
[9] = species: Cavia porcellus; assay: Effect on the growth of Herpes simplex Type 1 on the skin of Guinea pigs infected intradermally on day 1 at 8 % concentration; type: functional
Procedure, shortened: (§2)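 Guinea pigs were infected intradermally with HSV-1 on an epilated flank and treated topically with cream. Virus in skin-scraping supernatants was titered by plaque assay on BSC-1 monolayers. Dilutions of 10⁻¹ to 10⁻⁸ in Eagle's medium with 2% FCS were plated in triplicate and adsorbed 1 h at 37 °C. An agarose overlay followed, with 4 days' incubation, formalin fixation, crystal violet staining and plaque counting.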

[10] = species: Cavia porcellus; assay: Effect on the growth of Herpes simplex Type 1 on the skin of Guinea pigs infected intradermally on day 4 at 8 % concentration; type: functional; procedure, shortened: as §2
[11] = species: Cavia porcellus; assay: Effect on the development of Herpetic vesicles in Guinea pigs infected intradermally with Herpes virus Hominis, Type 1,AA strain on day 2 at 8 % concentration; type: functional
Procedure, shortened: (§3)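 Hartley albino guinea pigs (350–400 g) were infected with undiluted HSV-1 AA strain, 0.05 mL placed in a 12-mm circle on an epilated flank and given intradermally by vaccination gun. Test article was a topical cream, with treatment starting 24 h postinfection. Mean vesicle score was recorded on days 1–5 against placebo and nonmedicated groups.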

[12] = species: Cavia porcellus; assay: Effect on the development of Herpetic vesicles in Guinea pigs infected intradermally with Herpes virus Hominis, Type 1,AA strain on day 1 at 8 % concentration; type: functional; procedure, shortened: as §3
[13] = species: Cavia porcellus; assay: Effect on the growth of Herpes simplex Type 1 on the skin of Guinea pigs infected intradermally on day 3 at 8 % concentration; type: functional; procedure, shortened: as §2
[14] = species: Cavia porcellus; assay: Effect on the development of Herpetic vesicles in Guinea pigs infected intradermally with Herpes virus Hominis, Type 1,AA strain on day 4 at 8 % concentration; type: functional; procedure, shortened: as §3
[15] = species: Cavia porcellus; assay: Effect on the growth of Herpes simplex Type 1 on the skin of Guinea pigs infected intradermally on day 2 at 8 % concentration; type: functional; procedure, shortened: as §2
[16] = species: Cavia porcellus; assay: Effect on the development of Herpetic vesicles in Guinea pigs infected intradermally with Herpes virus Hominis, Type 1,AA strain on day 3 at 8 % concentration; type: functional; procedure, shortened: as §3

Compound: CCOC(=O)C(CCCCCCOc1ccc(OC)cc1Cl)P(=O)(OCC)OCC (stereo not given)
Average survival [2]: >8.7 days | Average survival [3]: >7.3 days | Average survival [4]: >8.1 days | Survival [5]: 10% | Survival [6]: 20% | Survival [7]: 10% | MIC [8]: 3 µg/mL (≈ 6.45 µM)

Compound: CCC(=O)C(CCCCCCOc1ccc(OC)cc1Cl)C(=O)CC [ARILDONE]
Log geometric mean [9]: 4.13 pfu mg-1 | Log geometric mean [10]: 2.62 pfu mg-1 | Mean vesicle score [11]: 0.83 | Mean vesicle score [12]: 0.33 | Log geometric mean [13]: 2.92 ppfu mg-1 | Mean vesicle score [14]: 0.83 | Log geometric mean [15]: 4.07 pfu mg-1 | Mean vesicle score [16]: 0.92

Compound: CCOP(=O)(OCC)C(CCCCc1ccc(OC)cc1)C(C)=O (stereo not given)
MIC [8]: 25 µg/mL (≈ 70.1 µM)

Compound: CCOP(=O)(OCC)C(CCCCCOc1ccc(OC)cc1Cl)C(C)=O (stereo not given)
MIC [8]: 6 µg/mL (≈ 14.3 µM)

Compound: CCOP(=O)(CCCCCCOc1c(Cl)cccc1Cl)OCC
MIC [8]: 12 µg/mL (≈ 31.3 µM)

Compound: CCOP(=O)(OCC)C(CCCCCCCOc1ccc(OC)cc1Cl)C(C)=O (stereo not given)
MIC [8]: 6 µg/mL (≈ 13.4 µM)

Compound: CCOP(=O)(CCCCCCOc1c(OC)cccc1OC)OCC
MIC [1]: inactive

More lines, now with the values ahead:

MIC [1]: inactive
Compound: COc1ccc(OCCCCCCP(=O)(O)O)c(Cl)c1

MIC [1]: inactive
Compound: CCOP(=O)(CCCCOc1ccc(OC)cc1Cl)OCC

MIC [1]: inactive
Compound: CCOP(=O)(CCCCCOc1ccc(OC)cc1Cl)OCC

MIC [1]: inactive
Compound: CCOP(=O)(CCCCCCCOc1ccc(OC)cc1Cl)OCC

MIC [1]: inactive
Compound: CCOP(=O)(CCCCCCOc1ccc(Br)cc1)OCC
